Measurements reported in ChEMBL document CHEMBL1138153, “N-substituted 4beta-methyl-5-(3-hydroxyphenyl)-7alpha-amidomorphans are potent, selective kappa opioid receptor antagonists” (J Med Chem, 2006).

Assays:
[1] = biological target: Opioid receptors; delta & kappa (Homo sapiens) (UniProt P41145+P41143); experiment: Selectivity for human kappa opioid receptor over human delta opioid receptor; type: protein assay
[2] = biological target: Opioid receptors; mu & kappa (Homo sapiens) (UniProt P41145+P35372); experiment: Selectivity for human kappa opioid receptor over human mu opioid receptor; type: protein assay
Sequence of Opioid receptors; mu & kappa (Homo sapiens) (P35372 whole entry, looked up): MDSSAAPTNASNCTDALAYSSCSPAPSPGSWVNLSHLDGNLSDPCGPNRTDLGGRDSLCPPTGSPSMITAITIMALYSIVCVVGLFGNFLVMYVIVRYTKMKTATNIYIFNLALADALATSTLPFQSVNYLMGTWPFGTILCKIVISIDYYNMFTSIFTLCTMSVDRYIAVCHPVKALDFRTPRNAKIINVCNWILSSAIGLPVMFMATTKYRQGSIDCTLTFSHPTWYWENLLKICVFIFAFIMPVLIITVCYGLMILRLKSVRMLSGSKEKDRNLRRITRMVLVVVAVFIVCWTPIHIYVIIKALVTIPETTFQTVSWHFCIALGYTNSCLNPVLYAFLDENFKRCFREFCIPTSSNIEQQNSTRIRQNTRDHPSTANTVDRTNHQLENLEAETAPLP
Sequence of Opioid receptors; mu & kappa (Homo sapiens) (P41145 whole entry, looked up): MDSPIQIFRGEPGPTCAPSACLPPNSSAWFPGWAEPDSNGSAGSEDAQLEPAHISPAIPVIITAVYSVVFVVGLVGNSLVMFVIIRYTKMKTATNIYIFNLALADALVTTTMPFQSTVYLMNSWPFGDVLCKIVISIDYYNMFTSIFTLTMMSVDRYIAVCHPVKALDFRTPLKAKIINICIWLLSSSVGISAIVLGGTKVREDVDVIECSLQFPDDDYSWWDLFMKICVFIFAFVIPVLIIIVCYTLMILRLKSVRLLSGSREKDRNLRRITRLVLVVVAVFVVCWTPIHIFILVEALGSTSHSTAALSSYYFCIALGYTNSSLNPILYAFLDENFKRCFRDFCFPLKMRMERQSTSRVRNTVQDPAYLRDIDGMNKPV

[3] = biological target: Kappa-type opioid receptor (Homo sapiens) (UniProt P41145); experiment: Inhibition of U69,593 stimulated [35S]GTP-gamma-S binding to cloned human kappa opioid receptor expressed in CHO cells; type: functional, cell-based
Sequence of Kappa-type opioid receptor (Homo sapiens) (P41145 whole entry): as the sequence (P41145 whole entry, looked up) above
Procedure, shortened: (§1)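 Antagonism measured as a rightward shift of the agonist concentration–response curve for [35S]GTPγS binding in CHO cells expressing the cloned human receptor. Curves were run with and without one fixed concentration of test compound. Ke = [L]/(DR − 1), where [L] is the test compound concentration and DR is the ratio of agonist EC50 with versus without test compound.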

[4] = biological target: Delta-type opioid receptor (Homo sapiens) (UniProt P41143); experiment: Inhibition of DPDPE stimulated [35S]GTP-gamma-S binding to cloned human delta opioid receptor expressed in CHO cells; type: functional, cell-based; procedure, shortened: as §1
Sequence of Delta-type opioid receptor (Homo sapiens) (P41143 whole entry): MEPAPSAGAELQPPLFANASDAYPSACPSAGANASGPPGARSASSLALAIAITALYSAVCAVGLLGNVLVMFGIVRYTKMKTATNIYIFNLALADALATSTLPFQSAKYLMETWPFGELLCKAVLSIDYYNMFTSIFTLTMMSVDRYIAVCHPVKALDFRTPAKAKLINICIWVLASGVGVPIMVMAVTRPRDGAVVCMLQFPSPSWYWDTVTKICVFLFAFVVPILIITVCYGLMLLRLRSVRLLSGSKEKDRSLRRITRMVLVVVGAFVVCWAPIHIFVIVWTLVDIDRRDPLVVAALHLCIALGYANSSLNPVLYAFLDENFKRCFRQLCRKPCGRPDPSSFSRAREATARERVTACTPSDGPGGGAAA

[5] = biological target: Mu-type opioid receptor (Homo sapiens) (UniProt P35372); experiment: Inhibition of DAMGO stimulated [35S]GTP-gamma-S binding to cloned human mu opioid receptor expressed in CHO cells; type: functional, cell-based; procedure, shortened: as §1
Sequence of Mu-type opioid receptor (Homo sapiens) (P35372 whole entry): as the sequence (P35372 whole entry, looked up) above

Sequence of Opioid receptors; delta & kappa (Homo sapiens) (P41143 whole entry, looked up): as the sequence (P41143 whole entry) above
Sequence of Opioid receptors; delta & kappa (Homo sapiens) (P41145 whole entry, looked up): as the sequence (P41145 whole entry, looked up) above

Row | SMILES | Ratio Ke [1] | Ratio Ke [2] | Ke [3] [nM] | Ke [4] [nM] | Ke [5] [nM]
1 | CC1CN(CCCc2ccccc2)C2C[C@H](NC(=O)CCN3CCOCC3)CC1(c1cccc(O)c1)C2 (stereo partly specified) | 35 | 118 | 2.2 | 77 | 259
2 | CC1CN(CCCc2ccccc2)C2C[C@H](NC(=O)CCN3CCc4ccc(O)cc4C3)CC1(c1cccc(O)c1)C2 (stereo partly specified) | 689 | 578 | 0.09 | 62 | 52
3 | CC1CN(CCCc2ccccc2)C2C[C@H](NC(=O)CCN3CCc4cc(O)ccc4C3)CC1(c1cccc(O)c1)C2 (stereo partly specified) | 107 | 87 | 0.3 | 32 | 26
4 | CC1CCN(CCC(=O)N[C@H]2CC3CC(c4cccc(O)c4)(C2)C(C)CN3CCCc2ccccc2)CC1 (stereo partly specified) | 666 | 374 | 0.47 | 313 | 176
5 | COc1ccc2c(c1)CN(CCC(=O)N[C@H]1CC3CC(c4cccc(O)c4)(C1)C(C)CN3CCCc1ccccc1)CC2 (stereo partly specified) | 125 | 100 | 0.28 | 35 | 28
6 | Cc1ccccc1CN1CC(C)C2(c3cccc(O)c3)CC1C[C@H](NC(=O)CCN1CCc3ccccc3C1)C2 (stereo partly specified) | > 82 | > 82 | 6.1 | > 500 | > 500
7 | CC1CN(CCCc2cccs2)C2C[C@H](NC(=O)CCN3CCc4ccccc4C3)CC1(c1cccc(O)c1)C2 (stereo partly specified) | 11 | 14 | 1.8 | 19 | 25
8 | Cc1ccccc1CCCN1CC(C)C2(c3cccc(O)c3)CC1C[C@H](NC(=O)CCN1CCc3ccccc3C1)C2 (stereo partly specified) | 100 | 205 | 0.2 | 20 | 41
9 | CC1CN(CCCc2ccccc2)C2C[C@H](NC(=O)CCN3CCc4ccccc4C3)CC1(c1cccc(O)c1)C2 (stereo partly specified) | 144 | 533 | 0.09 | 13 | 48
10 | CC1CN(CCCc2ccccc2)C2C[C@H](NC(=O)CCN3CCc4c(O)cccc4C3)CC1(c1cccc(O)c1)C2 (stereo partly specified) | 357 | 66 | 0.07 | 25 | 4.6
11 | Cc1ccccc1CCN1CC(C)C2(c3cccc(O)c3)CC1C[C@H](NC(=O)CCN1CCc3ccccc3C1)C2 (stereo partly specified) | 625 | 700 | 0.04 | 25 | 28
12 | CC1CN(CCCc2ccccc2)C2C[C@H](NC(=O)CCN3CCCCC3)CC1(c1cccc(O)c1)C2 (stereo partly specified) | 138 | 175 | 0.24 | 33 | 42
13 | CC1CN(CCCc2ccco2)C2C[C@H](NC(=O)CCN3CCc4ccccc4C3)CC1(c1cccc(O)c1)C2 (stereo partly specified) | 163 | 109 | 0.32 | 52 | 35
14 | CC1CN(CCCc2ccccc2)C2C[C@H](NC(=O)CCN3CCN(C)CC3)CC1(c1cccc(O)c1)C2 (stereo partly specified) | 214 | 94 | 0.87 | 186 | 82
15 | COc1cc2c(cc1OC)CN(CCC(=O)N[C@H]1CC3CC(c4cccc(O)c4)(C1)C(C)CN3CCCc1ccccc1)CC2 (single isomer, unassigned; (-)) | 74 | 404 | 0.54 | 40 | 218
16 | CCCCCCN1CC(C)C2(c3cccc(O)c3)CC1C[C@H](NC(=O)CCN1CCc3ccccc3C1)C2 (stereo partly specified) | 725 | 515 | 0.2 | 145 | 103
17 | COc1ccc2c(c1)CCN(CCC(=O)N[C@H]1CC3CC(c4cccc(O)c4)(C1)C(C)CN3CCCc1ccccc1)C2 (stereo partly specified) | 350 | 2180 | 0.12 | 42 | 261
18 | CC1CN(CCCc2ccsc2)C2C[C@H](NC(=O)CCN3CCc4ccccc4C3)CC1(c1cccc(O)c1)C2 (stereo partly specified) | 26 | 47 | 1.1 | 29 | 52
19 | CC(C)[C@@H](CN1CC[C@@](C)(c2cccc(O)c2)[C@@H](C)C1)NC(=O)[C@H]1Cc2ccc(O)cc2CN1 | – | – | 0.02 | – | –
